pEC50: −log10 of the molar value. The source made the active and inactive calls. The calls are words filed in the database; no cut-off is given here.
Key:
[1] = species: Rattus norvegicus; assay: Difference in systolic blood pressure observed prior to the first application and 2 hr after the fifth application to spontaneously hypertensive rats(SHR); format: functional, Artery
Outline: (§1)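 Groups of six conscious male SH rats (Wistar-Okamoto origin, 250-300 g, 12-16 weeks; systolic pressure >160 mmHg) received 25 mg/kg po daily for 5 days as a 0.5% carboxymethylcellulose suspension, with vehicle controls. Systolic pressure was taken by tail-cuff after warming at 37-38 °C for 10 min, before the first dose and 2 h after each dose. Paired t test; only falls >15 mmHg with p < 0.05 were listed.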

[2] = species: Cavia porcellus; assay: Positive ionotropic activity (0.1x10E 6 g/mL) was determined in guinea pig; no significant activity; format: functional, organism-based
[3] = species: Felis catus; assay: Effective dose in cat was determined; format: functional
Outline: (§2)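 Cats of either sex (3.0-4.5 kg) under chloralose anesthesia (70 mg/kg iv). Compounds were dissolved in propylene glycol (10 mg/mL stock), diluted in distilled water and injected iv via the femoral vein at 30, 100, 300, 500 and 1000 µg/kg, three animals per dose. Fall in mean arterial pressure (femoral artery transducer) was read at 10 min. ED20 was taken from log dose-response curves.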

[4] = species: Rattus norvegicus; assay: Difference in systolic blood pressure observed prior to the first application and 2 hr after the fifth application to spontaneously hypertensive rats (SHR); format: functional, Artery; outline: as §1
[5] = tested on: Rattus norvegicus; assay: Difference in systolic blood pressure observed prior to the first application and 2 hr after the fifth application at 20 mg/kg, po daily for 5 days to spontaneously hypertensive rats (SHR); format: functional, Artery
Outline: (§3)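 Male SH rats (Wistar-Okamoto derived, 250-300 g, 12-16 weeks old) with systolic pressure above 160 mmHg, in groups of six. The dose was given orally once daily for 5 days as a suspension in 0.5% carboxymethylcellulose, and a vehicle control group was run. Systolic pressure was read by tail-cuff after 10 min warming at 37-38 °C, before dosing and 2 h post-dose. Paired Student's t test.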

[6] = species: Rattus norvegicus; assay: Difference in systolic blood pressure observed prior to the first application and 2 hr after the fifth application to spontaneously hypertensive rats (SHR); NS denotes not significant; format: functional, organism-based; conditions: Artery
[7] = tested on: Felis catus; assay: Percent fall in blood pressure, 10 min after intravenous administration at doses 300 ug/kg in cat; format: functional; outline: as §2
[8] = species: Cavia porcellus; assay: Positive ionotropic activity determined as effective concentration in guinea pig; Range 6.8*10e-7 to 1.75x10E-6M; format: functional, organism-based
[9] = tested on: Rattus norvegicus; assay: Difference in systolic blood pressure observed prior to the first application and 2 hr after the fifth application at 10 mg/kg, po daily for 5 days to spontaneously hypertensive rats (SHR); format: functional, Artery; outline: as §3
[10] = tested on: Felis catus; assay: Percent fall in blood pressure, 10 min after intravenous administration at doses 500 ug/kg in cat; format: functional; outline: as §2
[11] = tested on: Rattus norvegicus; assay: Difference in systolic blood pressure observed prior to the first application and 2 hr after the fifth application at 5 mg/kg, po daily for 5 days to spontaneously hypertensive rats (SHR); format: functional, Artery; outline: as §3

Compound | Activity [2] | ED20 [3] [mg/kg] | Delta blood pressure [4] [mmHg] | also measured
C=C[C@@]1(C)CC(=O)[C@@]23OS(=O)O[C@H]4CCC(C)(C)[C@H](C(O)C(OC(C)=O)[C@@]2(C)O1)C43C (stereo not given in full) | no significant activity | > 0.5 |  | Delta blood pressure [1]: -31 mmHg
C=C[C@@]1(C)CC(=O)[C@@]23OC(=O)O[C@H]4CCC(C)(C)[C@H](C(O)C(OC(C)=O)[C@@]2(C)O1)C43C (stereo not given in full) | no significant activity | > 0.5 | -16.7 | 
C=C[C@@]1(C)CC(=O)[C@]2(O)C3(C)[C@@H](O)CCC(C)(C)[C@@H]3C(O)C(OS(=O)(=O)c3ccc(C)cc3)[C@@]2(C)O1 (stereo not given in full) | no significant activity | > 0.5 |  | Delta blood pressure [1]: -27.3 mmHg
CC[C@@]1(C)CC(=O)[C@]2(O)C3(C)[C@@H](O)CCC(C)(C)[C@@H]3C(O)C(OC(C)=O)[C@@]2(C)O1 (stereo not given in full) |  | > 0.5 |  | Delta blood pressure [5]: -15.7 mmHg
C=C[C@@]1(C)CC(=O)[C@]2(O)C3(C)[C@@H](OC(=O)Nc4ccccc4)CCC(C)(C)[C@@H]3C(O)C(OC(C)=O)[C@@]2(C)O1 (stereo not given in full) |  | > 0.5 |  | Delta blood pressure [6]: inactive
C=C[C@@]1(C)CC(=O)[C@]2(O)C3(C)[C@@H](O)CCC(C)(C)[C@@H]3C(OC(C)=O)C(O)[C@@]2(C)O1 (stereo not given in full) | no significant activity | > 0.5 | -28 | Decrease in blood pressure [7]: 20%; pEC50 [8]: 5.96
C=C[C@@]1(C)CC(=O)[C@]2(O)C3(C)C(O)CCC(C)(C)[C@@H]3C(OC(C)=O)C(OC(C)=O)[C@@]2(C)O1 (stereo not given in full) | no significant activity | > 0.5 | -24.3 | 
C=C[C@@]1(C)CC(=O)[C@]2(O)C3(C)[C@@H](OC)CCC(C)(C)[C@@H]3C(OC(C)=O)C(O)[C@@]2(C)O1 (stereo not given in full) | no significant activity | > 0.5 | -25.3 | 
C=C[C@@]1(C)CC(=O)[C@@]23OS(=O)O[C@H]4CCC(C)(C)[C@H](C5OS(=O)OC5[C@@]2(C)O1)C43C (stereo not given in full) | no significant activity | > 0.5 |  | Delta blood pressure [1]: 0 mmHg
C=C[C@@]1(C)CC(=O)[C@@]23OC(=O)O[C@H]4CCC(C)(C)[C@H](C5OC(=O)OC5[C@@]2(C)O1)C43C (stereo not given in full) | no significant activity | > 0.5 | -23 | 
C=C[C@@]1(C)CC(=O)[C@]2(O)C3(C)[C@@H](OCCN(CC)CC)CCC(C)(C)[C@@H]3C(OC(C)=O)C(O)[C@@]2(C)O1.Cl (stereo not given in full) | no significant activity | > 0.5 | -26.7 | 
CC(=O)OC1C(O)[C@H]2C(C)(C)CC[C@H](O)C2(C)[C@@]2(O)C(=O)C[C@](C)(C=O)O[C@]12C (stereo not given in full) |  | > 0.5 |  | Delta blood pressure [1]: -22 mmHg
C=C[C@@]1(C)CC(=O)[C@]2(O)C3(C)[C@@H](OC)CCC(C)(C)[C@@H]3C(O)C(OC(C)=O)[C@@]2(C)O1 (stereo not given in full) | no significant activity | > 0.5 | 0 | 
C=C[C@@]1(C)CC(=O)[C@]2(O)C3(C)[C@@H](O)CCC(C)(C)[C@@H]3C(O)C(OC(C)=O)[C@@]2(C)O1 (stereo not given in full) | no significant activity | 0.038 | -26 | 
C=C[C@@]1(C)CC(=O)[C@]2(O)C3(C)[C@@H](OCc4ccccc4)CCC(C)(C)[C@@H]3C(O)C(OC(=O)C(C)(C)Br)[C@@]2(C)O1 (stereo not given in full) |  | > 0.5 |  | Delta blood pressure [1]: 0 mmHg
C=C[C@@]1(C)CC(=O)[C@@H]2C3(C)CCCC(C)(C)[C@@H]3C(O)C(OC(C)=O)[C@@]2(C)O1 (stereo not given in full) | no significant activity | > 0.5 | 0 | 
CN1CCN(CC(O)[C@@]2(C)CC(=O)[C@]3(O)C4(C)[C@@H](O)CCC(C)(C)[C@@H]4C(O)C(O)[C@@]3(C)O2)CC1.Cl.Cl (stereo not given in full) | no significant activity | > 0.5 |  | Delta blood pressure [6]: inactive

Compound | Activity [2] | ED20 [3] [mg/kg] | Delta blood pressure [4] [mmHg] | also measured
CC(=O)OC1C(O)[C@H]2C(C)(C)CC[C@H](O)C2(C)[C@@]2(O)C(=O)C[C@](C)(C3CO3)O[C@]12C (stereo not given in full) |  | > 0.5 |  | Delta blood pressure [1]: -22.67 mmHg
C=C[C@@]1(C)CC(=O)[C@]2(O)C3(C)[C@@H](O)CCC(C)(C)[C@@H]3C3OC(=O)OC3[C@@]2(C)O1 (stereo not given in full) |  | > 0.5 | -24.67 | 
C=C[C@@]1(C)CC(=O)[C@]2(O)C3(C)[C@@H](O[Si](C)(C)C)CCC(C)(C)[C@@H]3C(O)C(OC(C)=O)[C@@]2(C)O1 (stereo not given in full) |  | > 0.5 |  | Delta blood pressure [1]: 0 mmHg
C=C[C@@]1(C)C[C@H](O)[C@]2(O)C3(C)[C@@H](O)CCC(C)(C)[C@@H]3C(O)C(O)[C@@]2(C)O1 (stereo not given in full) | no significant activity | > 0.5 |  | Delta blood pressure [9]: -19.3 mmHg
C=C[C@@]1(C)CC(=O)[C@]2(O)[C@@]3(C)[C@@H](O)CCC(C)(C)[C@@H]3[C@H](O)[C@H](O)[C@@]2(C)O1 | no significant activity | > 0.5 | -24.6 | Decrease in blood pressure [10]: 20%
C=C[C@@]1(C)CC(=O)[C@]2(O)C3(C)[C@@H](OC(=O)C(C)(C)C)CCC(C)(C)[C@@H]3C(O)C(OC(=O)C(C)(C)C)[C@@]2(C)O1 (stereo not given in full) |  | > 0.5 |  | Delta blood pressure [1]: 0 mmHg
C=C[C@@]1(C)CC(=O)[C@]2(O)C3(C)[C@@H](O)CCC(C)(C)[C@@H]3C(O)C(OC=O)[C@@]2(C)O1 (stereo not given in full) | no significant activity | > 0.5 | -23.7 | 
C=C[C@@]1(C)CC(=O)[C@]2(O)C3(C)[C@@H](O)CCC(C)(C)[C@@H]3C(O)C(OC(=O)OCC)[C@@]2(C)O1 (stereo not given in full) | no significant activity | > 0.5 | 0 | 
Nc1cc(N2CCCCC2)nc(N)[n+]1[O-] [MINOXIDIL] | no significant activity | > 0.5 |  | Delta blood pressure [11]: -51.2 mmHg
C=C[C@@]1(C)CC(=O)[C@]2(O)C3(C)[C@@H](O)CCC(C)(C)[C@@H]3C(OC(C)=O)C(OC(=O)CC)[C@@]2(C)O1 (stereo not given in full) |  | > 0.5 | 0 | 
C=C[C@@]1(C)CC(=O)[C@]2(O)C3(C)C(=O)CCC(C)(C)[C@@H]3C(O)C(OC(C)=O)[C@@]2(C)O1 (stereo not given in full) | no significant activity | > 0.5 | 0 | 
C=C[C@@]1(C)C[C@H](O)[C@]2(O)C3(C)[C@@H](O)CCC(C)(C)[C@@H]3C(O)C(OC(C)=O)[C@@]2(C)O1 (stereo not given in full) |  | > 0.5 | 0 | 
C=C[C@@]1(C)CC(=O)[C@]2(O)C3(C)[C@@H](O)CCC(C)(C)[C@@H]3C(OC(=O)CC)C(O)[C@@]2(C)O1 (stereo not given in full) |  | > 0.5 |  | Delta blood pressure [5]: -26.33 mmHg
C=C[C@@]1(C)CC(=O)[C@]2(O)C3(C)[C@@H](O)CCC(C)(C)[C@@H]3C(O)C(OC(=O)N(CC)CC)[C@@]2(C)O1 (stereo not given in full) | no significant activity | > 0.5 | 0 | 
C=C[C@@]1(C)CC(=O)[C@]2(O)C3(C)[C@@H](O)CCC(C)(C)[C@@H]3C(O)C(OC(=O)CC)[C@@]2(C)O1 (stereo not given in full) |  | > 0.5 | -25.3 | 
C=C[C@@]1(C)CC(=O)[C@]2(O)C3(C)[C@@H](O)CCC(C)(C)[C@@H]3C(O)C(OC(=O)CCC)[C@@]2(C)O1 (stereo not given in full) | no significant activity | > 0.5 | -19.7 | 
